{
  "source": "ChEMBL document CHEMBL1136925",
  "about": "“Structure-activity relationship of cyanine tau aggregation inhibitors” (J Med Chem, 2009)",
  "key": {"[1]": {"experiment": "Inhibition of His-tagged human recombinant 2N4R tau protein aggregation assessed as inhibition octadecyl sulphate-induced fibrillation by filter trap assay"}, "Homo sapiens [2]": {"organism": "Homo sapiens", "experiment": "Inhibition of His-tagged human recombinan2N4R tau protein aggregation assessed as inhibition octadecyl sulphate-induced fibrillation at 10 uM by filter trap assay"}, "Homo sapiens [3]": {"organism": "Homo sapiens", "experiment": "Inhibition of human tau aggregation in human tau P301L mutant expressing JNPL3 transgenic mouse brain slices at 0.1 nM to 1 uM after 7 days", "assay_type": "tissue-based", "in_short": "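Slices from postnatal day 10 JNPL3 mice were cultured 14 days, then exposed 7 days to compound (0.1 nM–1 μM). The contralateral hemisphere received DMSO (0.008%) as control. RIPA extracts were equalized for total protein, incubated in 1% sarkosyl for 30 min at room temperature, and spun 100,000g for 1 h at 20°C. The insoluble pellet was boiled in SDS buffer, immunoblotted with CP27 and quantified by densitometry (n = 3) relative to vehicle.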"}, "Brain [4]": {"test_system": "Brain", "experiment": "Induction of apoptosis in human tau P301L mutant expressing JNPL3 transgenic mouse brain slice assessed as cleaved PARP1 after 7 days by densitometry", "assay_type": "tissue-based", "conditions": "168 h", "in_short": "(§1)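 Cortex and hippocampus slices (400 μm) cut from postnatal day 10 JNPL3 mouse brain, cultured 14 days on membrane inserts in 25% serum medium, then dosed for 7 days. The contralateral hemisphere received DMSO vehicle (0.008% final) as within-animal control. Slices were sonicated in cold RIPA with protease/phosphatase inhibitors and spun 20,000g for 20 min at 4°C. Supernatant α-tubulin and cleaved PARP1 were immunoblotted and quantified by densitometry (n = 3), normalized to vehicle.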"}, "Brain [5]": {"test_system": "Brain", "experiment": "Induction of apoptosis in human tau P301L mutant expressing JNPL3 transgenic mouse brain slice assessed as change in alpha-tubulin level at 1 nM after 7 days by densitometry", "assay_type": "tissue-based", "conditions": "168 h, 0.001 µM", "in_short": "as §1"}, "Homo sapiens [6]": {"organism": "Homo sapiens", "experiment": "Inhibition of human tau aggregation in human tau P301L mutant expressing JNPL3 transgenic mouse brain slices at 100 nM"}, "Homo sapiens [7]": {"organism": "Homo sapiens", "experiment": "Induction of human tau aggregation in human tau P301L mutant expressing JNPL3 transgenic mouse brain slices at >=300 nM"}, "Homo sapiens [8]": {"organism": "Homo sapiens", "experiment": "Inhibition of His-tagged human recombinan2N4R tau protein aggregation assessed as inhibition octadecyl sulphate-induced fibrillation up to 10 uM by filter trap assay"}},
  "note": "Activity calls are given as the source filed them. The calls are words filed in the database; no cut-off is given here.",
  "data": [
    {"smiles": "CCN1/C(=C/C=C/C=C/c2sc3ccccc3[n+]2CC)Sc2ccccc21", "note": "[DITHIAZANINE IODIDE]", "values": [
      {"measurement": "IC50", "setting": "[1]", "result": 2150, "unit": "nM"}
    ]},
    {"smiles": "CCC(/C=C1\\Sc2ccc(OC)cc2N1CCO)=C\\c1sc2ccc(OC)cc2[n+]1CCO", "values": [
      {"measurement": "IC50", "setting": "[1]", "result": 290, "unit": "nM"}
    ]},
    {"smiles": "CCN1/C(=C/C=C/c2oc3ccccc3[n+]2CC)Oc2ccccc21", "values": [
      {"measurement": "IC50", "setting": "[1]", "result": "> 10000", "unit": "nM"},
      {"measurement": "Activity", "setting": "Homo sapiens [2]", "result": "inactive"}
    ]},
    {"smiles": "CCN1/C(=C/C(C)=C/c2sc3ccccc3[n+]2CC)Sc2ccccc21.[I-]", "values": [
      {"measurement": "IC50", "setting": "[1]", "result": 280, "unit": "nM"},
      {"measurement": "Activity", "setting": "Homo sapiens [3]", "result": "Active"},
      {"measurement": "Activity", "setting": "Brain [4]", "result": "Non-toxic"},
      {"measurement": "Activity", "setting": "Brain [5]", "result": "Non-toxic"},
      {"measurement": "Activity", "setting": "Homo sapiens [6]", "result": "inactive"},
      {"measurement": "Activity", "setting": "Homo sapiens [7]", "result": "Active"}
    ]},
    {"smiles": "CC(/C=C1\\Sc2ccccc2N1CCCS(=O)(=O)[O-])=C\\c1sc2ccccc2[n+]1CCCS(=O)(=O)[O-].CC[n+]1ccccc1", "values": [
      {"measurement": "IC50", "setting": "[1]", "result": "> 10000", "unit": "nM"}
    ]},
    {"smiles": "CCN1/C(=C/C=C/c2sc3ccccc3[n+]2CC)Sc2ccccc21", "values": [
      {"measurement": "IC50", "setting": "[1]", "result": 960, "unit": "nM"}
    ]},
    {"smiles": "CCCCCCN1/C(=C/C=C/c2sc3ccccc3[n+]2CCCCCC)Sc2ccccc21", "values": [
      {"measurement": "IC50", "setting": "[1]", "result": "> 10000", "unit": "nM"},
      {"measurement": "Activity", "setting": "Homo sapiens [8]", "result": "inactive"}
    ]},
    {"smiles": "CCCN1/C(=C/C=C/C2=[N+](CCC)c3ccccc3C2(C)C)C(C)(C)c2ccccc21", "values": [
      {"measurement": "IC50", "setting": "[1]", "result": 2570, "unit": "nM"}
    ]},
    {"smiles": "CCN1/C(=C/C=C/C=C/C=C/c2sc3ccccc3[n+]2CC)Sc2ccccc21", "values": [
      {"measurement": "IC50", "setting": "[1]", "result": 5000, "unit": "nM"}
    ]},
    {"smiles": "CCN1/C(=C/c2sc3ccccc3[n+]2CC)Sc2ccccc21", "values": [
      {"measurement": "IC50", "setting": "[1]", "result": 10000, "unit": "nM"}
    ]},
    {"smiles": "CCN1/C(=C/C(C)=C/c2sc3c4ccccc4ccc3[n+]2CC)Sc2c1ccc1ccccc21", "values": [
      {"measurement": "IC50", "setting": "[1]", "result": 3290, "unit": "nM"}
    ]}
  ]
}
